Values after ≈ are worked out from the molar mass of the structure shown.

Assay [1] deals with Mycobacterium tuberculosis. Description: Antimycobacterial activity against Mycobacterium tuberculosis H37Rv ATCC 27294 assessed as inhibition of bacterial growth under GAST medium condition after 7 to 14 days by broth microdilution method. Type of assay: functional. The settings on record: time 7-14 day. A digest of the protocol: (§1)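 Mtb H37Rv ATCC 27294 by broth microdilution in GAST or 7H9 base with 5 g/L BSA fraction V, 0.8 g/L NaCl and 0.05% tyloxapol. Carbon source was 20 mM glycerol/10 mM glucose or 0.05 mM sodium palmitate. Compounds came from DMSO stocks with DMSO-only controls. Inoculum was 10⁴-10⁵ cells; growth was read at 7 and 14 days. MIC is the concentration giving >99% growth inhibition; runs were in triplicate.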

Assay [2] addresses T1, Medium/long-chain-fatty-acid--CoA/3-oxocholest-4-en-26-oate--CoA ligase (Mycobacterium tuberculosis, UniProt P9WQ51).
T1 sequence (P9WQ51 whole entry): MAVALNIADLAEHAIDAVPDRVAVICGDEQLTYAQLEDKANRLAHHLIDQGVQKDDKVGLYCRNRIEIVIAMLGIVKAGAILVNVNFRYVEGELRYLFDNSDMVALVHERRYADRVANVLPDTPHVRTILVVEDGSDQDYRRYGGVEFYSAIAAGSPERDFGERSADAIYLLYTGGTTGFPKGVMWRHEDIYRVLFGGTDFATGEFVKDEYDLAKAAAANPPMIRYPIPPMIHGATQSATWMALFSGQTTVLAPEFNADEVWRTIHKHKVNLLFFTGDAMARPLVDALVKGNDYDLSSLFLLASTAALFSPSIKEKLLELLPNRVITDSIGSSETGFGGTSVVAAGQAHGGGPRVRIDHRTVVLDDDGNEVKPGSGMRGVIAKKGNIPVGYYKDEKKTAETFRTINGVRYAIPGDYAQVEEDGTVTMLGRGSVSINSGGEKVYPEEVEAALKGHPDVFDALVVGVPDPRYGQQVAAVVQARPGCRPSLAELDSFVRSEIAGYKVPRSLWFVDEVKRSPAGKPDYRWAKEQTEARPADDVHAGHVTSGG
Description: Inhibition of Mycobacterium tuberculosis H37Rv FACL19 Spectra expressed in Escherichia coli BL21(DE3) cells assessed as cleavage of MEsG by spectroscopic analysis. The settings on record: read-out: Ki(app). The gist of the method: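 FACL19 (0.167 μM) with 250 μM dodecanoic acid in a coupled MesG assay with pyrophosphatase and nucleoside phosphorylase. Buffer was 50 mM Tris·HCl pH 8.0 with 2.5 mM ATP, 5 mM MgCl₂, 0.5 mM DTT and 150 mM hydroxylamine. Apparent Ki came from a Morrison tight-binding fit.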

For assay [3], the target named is T2, Long-chain-fatty-acid--AMP ligase FadD28 (Mycobacterium tuberculosis, UniProt P9WQ59).
T2 sequence (P9WQ59 whole entry): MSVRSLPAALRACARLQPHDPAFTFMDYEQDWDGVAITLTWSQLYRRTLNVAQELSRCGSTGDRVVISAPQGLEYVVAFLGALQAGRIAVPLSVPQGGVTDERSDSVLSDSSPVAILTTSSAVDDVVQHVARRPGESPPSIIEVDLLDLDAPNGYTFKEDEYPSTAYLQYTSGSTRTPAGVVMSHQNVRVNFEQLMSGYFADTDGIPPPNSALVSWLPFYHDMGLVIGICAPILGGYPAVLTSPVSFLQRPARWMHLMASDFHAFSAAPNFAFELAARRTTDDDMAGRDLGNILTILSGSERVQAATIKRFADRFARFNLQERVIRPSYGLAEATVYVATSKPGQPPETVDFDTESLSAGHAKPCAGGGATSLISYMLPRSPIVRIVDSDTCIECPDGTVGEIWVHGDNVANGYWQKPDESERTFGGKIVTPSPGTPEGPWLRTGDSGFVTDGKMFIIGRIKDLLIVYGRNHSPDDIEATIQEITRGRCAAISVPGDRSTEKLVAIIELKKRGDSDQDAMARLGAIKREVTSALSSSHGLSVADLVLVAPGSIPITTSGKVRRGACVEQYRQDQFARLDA
Description: Inhibition of Mycobacterium tuberculosis H37Rv FAAL28 Spectra expressed in Escherichia coli BL21(DE3) cells assessed as cleavage of MEsG by spectroscopic analysis. The settings on record: read-out: Ki(app). The gist of the method: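 Coupled continuous assay with pyrophosphatase (0.04 U) and nucleoside phosphorylase (0.1 U), using 0.45 μM FAAL28 and 33 μM tetradecanoic acid. Buffer was 50 mM Tris·HCl pH 8.0 with 2.5 mM ATP, 5 mM MgCl₂, 0.5 mM DTT, 150 mM hydroxylamine and 0.2 mM MesG. Apparent Ki came from a Morrison equation fit.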

Assay [4] relates to Mycobacterium tuberculosis. The experiment in a line: Antimycobacterial activity against Mycobacterium tuberculosis H37Rv ATCC 27294 assessed as inhibition of bacterial growth under 7H9 medium condition after 7 to 14 days in presence of palmitate by broth microdilution method. In kind it is functional. The settings on record: time 7-14 day. The gist of the method: as §1
Assay [5] concerns Mycobacterium tuberculosis. The experiment in a line: Antimycobacterial activity against Mycobacterium tuberculosis H37Rv ATCC 27294 assessed as inhibition of bacterial growth under 7H9 medium condition after 7 to 14 days by broth microdilution method. Type of assay: functional. The settings on record: time 7-14 day. The gist of the method: as §1
The subject of the next assay is Vero. Description: Cytotoxicity against African green monkey Vero cells assessed as reduction in cell viability after 72 hrs by MTT assay. Type of assay: cell-based. The settings on record: Chlorocebus sabaeus. A digest of the protocol: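 Vero cells were seeded at (2.5–5.0) × 10⁴ per well in MEM with 5% FBS and penicillin/streptomycin. Compounds were added from 20 mM DMSO stocks to a final 100 μM. Controls were 0.5% and 50% DMSO, all in triplicate. After 72 h at 37 °C in 5% CO₂, cells got 1 mg/mL MTT for 3 h. Formazan was dissolved in isopropanol and read at 570/650 nm, with viability expressed relative to DMSO control.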

Consider `COc1cccc(OCCCCCCCCCCC(=O)NS(=O)(=O)OC[C@H]2O[C@@H](n3cnc4c(N)ncnc43)[C@H](O)[C@@H]2O)c1`, for which, in assay [1], the MIC came to 25 µM (≈ 15.9 µg/mL). Further, the Ki was more than 100 µM in assay [2] and 1.7 µM in assay [3].
`CCCCCC(=O)NS(=O)(=O)OC[C@H]1O[C@@H](n2cnc3c(N)ncnc32)[C@H](O)[C@@H]1O`: the MIC in assay [1] is 100 µM (≈ 44.4 µg/mL); in assay [4] it was more than 100 µM; in assay [5], more than 100 µM. Further, the Ki in assay [2] and in assay [3] was more than 100 µM each time. Moreover, the IC50 with Vero is 48.6 µM.
In the case of `CCCC(=O)NS(=O)(=O)OC[C@H]1O[C@@H](n2cnc3c(N)ncnc32)[C@H](O)[C@@H]1O`, the minimum inhibitory concentration (MIC) in assay [1], in assay [4] and in assay [5] was more than 100 µM each time. The Ki in assay [2] and in assay [3] was more than 100 µM in each case. In the assay on Vero, the IC50 was determined as 81.4 µM.
On to `Nc1ncnc2c1ncn2[C@@H]1O[C@H](COS(=O)(=O)NC(=O)CCCCCCCCCCOc2cccc(Cl)c2)[C@@H](O)[C@H]1O`, for which the MIC in assay [1] is 25 µM (≈ 16 µg/mL). Moreover, the Ki in assay [2] was 26.4 µM; in assay [3], 0.5 µM.
Consider `Nc1ncnc2c1ncn2[C@@H]1O[C@H](COS(=O)(=O)NC(=O)CCCCCCCCCCOc2cccc(C(F)(F)F)c2)[C@@H](O)[C@H]1O`, for which the MIC in assay [1] worked out at 25 µM (≈ 16.9 µg/mL). Further, the figures for the Ki in assay [2] and in assay [3] were 13.5 µM and 4.4 µM, respectively.
For `CCCCCCCCCCCCCCCCCCCC(=O)NS(=O)(=O)OC[C@H]1O[C@@H](n2cnc3c(N)ncnc32)[C@H](O)[C@@H]1O`, the minimal inhibitory concentration (MIC) in assay [1], in assay [4] and in assay [5] was more than 100 µM each time. Moreover, the IC50 in the assay on Vero was 0.1 µM.
As to `Nc1ncnc2c1ncn2[C@@H]1O[C@H](COS(=O)(=O)NC(=O)CCCCCCCCCCOc2ccc(Br)cc2)[C@@H](O)[C@H]1O`, the MIC in assay [1] was more than 50 µM. Also, the Ki worked out at 10.4 µM in assay [2] and 4 µM in assay [3].
On the same counts, the results for `Nc1ncnc2c1ncn2[C@@H]1O[C@H](CNS(=O)(=O)OCCCCCCCCCCCOc2ccccc2)[C@@H](O)[C@H]1O` are more than 50 µM, more than 100 µM and more than 100 µM.
As to `CCCCCCCCCCCCCCCC(=O)NS(=O)(=O)OC[C@H]1O[C@@H](n2cnc3c(N)ncnc32)[C@H](O)[C@@H]1O`, the results for the MIC in assay [1], in assay [4] and in assay [5] were 6.25 µM (≈ 3.65 µg/mL), more than 100 µM and 100 µM (≈ 58.5 µg/mL), respectively. In addition, the half-maximal inhibitory concentration (IC50) in the assay with Vero is 0.3 µM. The Ki in assay [3] amounted to 1 µM.
With `Nc1ncnc2c1ncn2[C@@H]1O[C@H](COS(=O)(=O)NCCCCCCCCCCCOc2ccccc2)[C@@H](O)[C@H]1O`, the MIC in assay [1] is more than 50 µM. In addition, the Ki in assay [2] and in assay [3] was more than 100 µM throughout.
Turning to `Nc1ncnc2c1ncn2[C@@H]1O[C@H](COS(=O)(=O)NC(=O)CCCCCCCCCCNc2ccccc2)[C@@H](O)[C@H]1O`, in assay [1], the MIC was determined as 12.5 µM (≈ 7.57 µg/mL). Moreover, the Ki came out at 63.4 µM in assay [2] and 7.3 µM in assay [3].
For `Nc1ncnc2c1ncn2[C@@H]1O[C@H](COS(=O)(=O)NC(=O)CCCCCCCCCCOc2ccccc2Cl)[C@@H](O)[C@H]1O` the same measures were more than 50 µM, more than 100 µM and 3.6 µM.
For `Nc1ncnc2c1ncn2[C@@H]1O[C@H](COS(=O)(=O)NC(=O)CCCCCCCCCCOc2ccc(F)cc2)[C@@H](O)[C@H]1O` the same measures were 12.5 µM (≈ 7.81 µg/mL), 11.4 µM and 0.3 µM.
On the same counts, the results for `Nc1ncnc2c1ncn2[C@@H]1O[C@H](CNS(=O)(=O)NC(=O)CCCCCCCCCCOc2ccccc2)[C@@H](O)[C@H]1O` are 1.56 µM (≈ 0.945 µg/mL), more than 100 µM and 3.1 µM.
Take `Nc1ncnc2c1ncn2[C@@H]1O[C@H](COS(=O)(=O)NC(=O)CCCCCCCCCCOc2ccccc2C(F)(F)F)[C@@H](O)[C@H]1O`: the minimum inhibitory concentration (MIC) in assay [1] was more than 50 µM. Besides, the Ki in assay [2] came to 28.5 µM; in assay [3] it was 1.3 µM.
On the same counts, the results for `Nc1ncnc2c1ncn2[C@@H]1O[C@H](COS(=O)(=O)NC(=O)CCCCCCCCCCOc2cccc3ccccc23)[C@@H](O)[C@H]1O` are more than 50 µM, 9.64 µM and 25.2 µM.
Take `Nc1ncnc2c1ncn2[C@@H]1O[C@H](COS(=O)(=O)NC(=O)CCCCCCCCCCCOc2ccccc2)[C@@H](O)[C@H]1O`: in assay [1], the MIC was determined as 12.5 µM (≈ 7.76 µg/mL). The Ki in assay [2] was more than 100 µM; in assay [3] it was 2.6 µM.
For `COc1ccccc1OCCCCCCCCCCC(=O)NS(=O)(=O)OC[C@H]1O[C@@H](n2cnc3c(N)ncnc32)[C@H](O)[C@@H]1O` the same measures were more than 50 µM, more than 100 µM and more than 100 µM.
For `Nc1ncnc2c1ncn2[C@@H]1O[C@H](COS(=O)(=O)NC(=O)CCCCCCCCCCOc2ccc(C(F)(F)F)cc2)[C@@H](O)[C@H]1O` the same measures were 25 µM (≈ 16.9 µg/mL), 34.4 µM and 15.6 µM.
For `Nc1ncnc2c1ncn2[C@@H]1O[C@H](COS(=O)(=O)NC(=O)CCCCCCCCCCOc2ccccc2F)[C@@H](O)[C@H]1O` the same measures were more than 50 µM, more than 100 µM and 1.5 µM.
Regarding `Nc1ncnc2c1ncn2[C@@H]1O[C@H](COS(=O)(=O)NC(=O)CCCCCCCCCCOc2ccc(Cl)cc2)[C@@H](O)[C@H]1O`, the MIC in assay [1] was determined as 6.25 µM (≈ 4.01 µg/mL). Further, the values for the Ki in assay [2] and in assay [3] were 13.7 µM and 2.2 µM, respectively.
For `Nc1ncnc2c1ncn2[C@@H]1O[C@H](COS(=O)(=O)NC(=O)CCCCCCCCCOc2ccccc2)[C@@H](O)[C@H]1O` the same measures were 50 µM (≈ 29.6 µg/mL), more than 100 µM and 6.7 µM.
On the same counts, the results for `Nc1ncnc2c1ncn2[C@@H]1O[C@H](COS(=O)(=O)NC(=O)CCCCCCCCCCOc2cccc(F)c2)[C@@H](O)[C@H]1O` are 25 µM (≈ 15.6 µg/mL), 7.3 µM and 1.6 µM.
For `COc1ccc(OCCCCCCCCCCC(=O)NS(=O)(=O)OC[C@H]2O[C@@H](n3cnc4c(N)ncnc43)[C@H](O)[C@@H]2O)cc1` the same measures were more than 50 µM, more than 100 µM and 6.6 µM.
With `Nc1ncnc2c1ncn2[C@@H]1O[C@H](COS(=O)(=O)NC(=O)CCCCCCCCCCSc2ccccc2)[C@@H](O)[C@H]1O`, the MIC in assay [1] was more than 50 µM. Also, the results for the Ki in assay [2] and in assay [3] were 41.6 µM and 6.3 µM, respectively.
Regarding `Nc1ncnc2c1ncn2[C@@H]1O[C@H](COS(=O)(=O)NC(=O)CCCCCCCCCCOc2ccc3ccccc3c2)[C@@H](O)[C@H]1O`, in assay [1], the MIC is more than 50 µM. For the same molecule, the Ki in assay [2] came out at 20.4 µM; in assay [3] it was 1.88 µM.

Values taken from ChEMBL document CHEMBL4765357, “Development of small-molecule inhibitors of fatty acyl-AMP and fatty acyl-CoA ligases in Mycobacterium tuberculosis” (Eur J Med Chem, 2020).
